These results are taken from ChEMBL document CHEMBL5532692, “Structure-based virtual screening of unbiased and RNA-focused libraries to identify new ligands for the HCV IRES model system” (RSC Med Chem, 2024).

Each structure is given as a SMILES string.

The first test concerns the target Internal ribosome entry site (IRES). Description: Binding affinity to HCV IRES subdomain IIa RNA assessed as dissociation constant by MST assay. Format: nucleic-acid assay, Hepacivirus hominis.
Settings: not given
Put shortly: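 Same two-stranded IIa RNA, Cy5-labelled, annealed at 75 °C then cooled to room temperature for at least 20 min in 10 mM HEPES pH 7.0, 2 mM MgCl2. Used at 30 nM with compound from 1 mM (or 316/100 μM if solubility-limited) to 0.01 μM in 3.16-fold steps, 2% DMSO final. Thermophoresis read after 18 s laser on-time. KD from triplicates.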
Turning to `COc1ccc2c(C)nc(NC(=N)N)nc2c1`, the dissociation constant Kd was 134 µM.

Regarding `Nc1cc(-c2ccc3[nH]ncc3c2)c2cc[nH]c2n1`, the Kd was not below 50 µM.

As to `NC1=NC(c2cn[nH]c2-c2cccc(O)c2)n2c(nc3ccccc32)N1` (stereo unspecified), the Kd was not below 100 µM.

`CCOc1ccc2c(C)nc(NC(=N)N)nc2c1`: the Kd was determined as 189 µM.

With `CC(C)NCC(O)COc1ccc2[nH]cc(CCN)c2c1` (stereo unspecified), the equilibrium dissociation constant (Kd) was determined as 134 µM.

On to `N=C(N)NC(=O)c1nc(Cl)c(N)nc1N` [AMILORIDE], for which the dissociation constant (Kd) is not below 100 µM.

With `CNC(=N)Nc1nc(C)c2ccc(OC)cc2n1`, the Kd turned out to be 88 µM.

The next test concerns Internal ribosome entry site (IRES). The experiment in a line: Binding affinity to HCV IRES subdomain IIa RNA. As to conditions: Hepacivirus hominis; dose 0.001-1000 µM.
For `NC1=Nc2nc3ccccc3n2C(C2CC2)N1` (stereo unspecified), the Activity result is “Dose-Dependent Effect”.

With `NC1=NC(c2ccccc2)n2c(nc3ccccc32)N1` (stereo unspecified), the Activity entry is “Dose-Dependent Effect”.

Regarding `COc1cccc(C2NC(N)=Nc3nc4ccccc4n32)c1` (stereo unspecified), the Activity result is “Dose-Dependent Effect”.

A further test deals with Internal ribosome entry site (IRES). The experiment in a line: Binding affinity to HCV IRES subdomain IIa RNA assessed as reduction in FRET signal by FRET assay. Format: nucleic-acid assay, Hepacivirus hominis.
Settings: not given
The method, boiled down:
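Two-stranded HCV IRES IIa RNA, 5'-Cy3 on one strand and 5'-Cy5 on the other, annealed at 75 °C then cooled to room temperature for at least 20 min in 10 mM HEPES pH 7.0, 2 mM MgCl2. RNA at 100 nM with compound; excitation 480 nm, Cy5 emission 670 nm. Dose–response 1 mM to 100 nM in 3.16-fold steps, 2% DMSO final. EC50 from at least triplicates.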
As to `NC1=NC(c2cn[nH]c2-c2cccc(O)c2)n2c(nc3ccccc32)N1` (stereo unspecified), the EC50 was not below 1000 µM.

Broadly, the Kd is the concentration at which binding is half-saturated. By EC50 is commonly meant the concentration that produces a half-maximal response.
